# Measured values as given in the M2OR odorant receptor database.
# Biological target: T1, OR5K1 (Homo sapiens) (UniProt Q8NHB7)
# T1 sequence (whole entry): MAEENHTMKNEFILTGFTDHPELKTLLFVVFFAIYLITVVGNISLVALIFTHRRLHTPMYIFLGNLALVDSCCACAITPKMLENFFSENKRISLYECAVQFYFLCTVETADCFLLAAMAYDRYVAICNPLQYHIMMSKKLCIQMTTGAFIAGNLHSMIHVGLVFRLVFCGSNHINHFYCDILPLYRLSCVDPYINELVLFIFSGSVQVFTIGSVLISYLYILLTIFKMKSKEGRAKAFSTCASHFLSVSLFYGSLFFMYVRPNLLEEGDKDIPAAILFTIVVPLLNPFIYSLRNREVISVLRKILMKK
# Conditions: stereoisomer not certain
# Summary of the method: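 Transient luciferase assays in mammalian cell lines were common, though methods varied by source. The values come from published papers and their supplementary material, with extra details from the original authors when needed. Responsive refers to a measured signal the original authors judged statistically different from baseline, and non-responsive (inactive) to the remainder.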
# 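Also: active if original authors judged signal statistically different from baseline.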
row,SMILES,odorant receptor agonist call
1,CCC(=O)C1=NCCC1,inactive
2,O=C(O)CCc1ccccc1,inactive
3,C=C1CCC2(C(C)C)CC12 (centres undefined),inactive
4,CCCCC(CC)CCC(=O)O (centres undefined),inactive
5,CCCCC1OC(=O)CC1C (centres undefined),inactive
6,CCCCC1CCC(=O)O1 (centres undefined),inactive
7,CC(=O)c1ccc(C)cc1,inactive
8,CSSSC,inactive
9,CC1=CCC(C(C)C)C=C1 (centres undefined),inactive
10,CCOC(=O)C1CCCCC1,inactive
11,C=CC(O)CCCCC (centres undefined),inactive
12,CCOC(C)=O,inactive
13,CC=CC(=O)C1=C(C)CCCC1(C)C,inactive
14,CCc1cccc(O)c1,inactive
15,Cc1occc(=O)c1O,inactive
16,CCCCCCCC(C)=O,inactive
17,CCOC(=O)CC(C)C,inactive

row,SMILES,odorant receptor agonist call
1,CCCCCC=O,inactive
2,CCCCCC=CC=CC=O,inactive
3,COc1ccc2ccc(=O)oc2c1,inactive
4,COC(=O)C(C)C,inactive
5,COc1cccc(OC)c1O,inactive
6,Cc1cccc(O)c1,inactive
7,CC=Cc1ccc(OC)cc1,inactive
8,CC(C)(S)CCOC=O,inactive
9,CCCCCCCC1CCC(=O)O1 (centres undefined),inactive
10,Cc1occc1S,inactive
11,CCCSSSC,inactive
12,CCCCC=CC=CC=O,inactive
13,C=CC(=O)CCCCC,inactive
14,CCCC(O)CC(=O)OCC (centres undefined),inactive
15,COc1ccc(C)cc1O,inactive
16,C=CCSC,inactive
17,CC(=O)C=CC1=C(C)CCCC1(C)C,inactive
